Positions count from the first letter of the chain named.
How the values were obtained:
WT LasR [1] = molecular target: T1, WT LasR (Pseudomonas aeruginosa, UniProt P25084); assay: Pyocyanin assay, ΔlasI strain with WT LasR; type: cell-based, Pseudomonas aeruginosa PA14; conditions: 10 μM
T1 sequence (P25084 1-239): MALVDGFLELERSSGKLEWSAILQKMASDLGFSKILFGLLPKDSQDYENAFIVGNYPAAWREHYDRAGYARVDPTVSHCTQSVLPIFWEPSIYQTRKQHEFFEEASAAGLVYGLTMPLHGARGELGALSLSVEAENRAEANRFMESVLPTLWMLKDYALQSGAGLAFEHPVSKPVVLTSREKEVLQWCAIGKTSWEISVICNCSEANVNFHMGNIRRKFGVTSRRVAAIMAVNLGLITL
Outline: (§1)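 Overnight LB cultures of PA14 lasI (WT lasR) or lasI lasR T75V/Y93F/A127W were grown at 37°C, diluted (100 μL into 3 mL LB) and shaken 8 h at 37°C. They were then diluted 2 μL into 2 mL LB with DMSO or compound and shaken 17 h at 37°C. OD600 was read, then supernatant OD695 after centrifugation. Pyocyanin = OD695/OD600. n=3, SEM.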

WT LasR LBD = molecular target: T2, WT LasR LBD (Pseudomonas aeruginosa, UniProt P25084); assay: Protein solubility assay, WT LasR LBD produced in E. coli; type: cell-based; conditions: 10 μM compound
T2 sequence (P25084 1-173 limits assumed): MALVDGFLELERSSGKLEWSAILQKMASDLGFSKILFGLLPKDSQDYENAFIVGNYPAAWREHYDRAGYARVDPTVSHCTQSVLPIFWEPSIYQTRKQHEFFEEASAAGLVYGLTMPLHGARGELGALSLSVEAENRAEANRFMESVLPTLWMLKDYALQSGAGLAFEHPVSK
Outline: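 E. coli BL21(DE3) with plasmid-borne 6xHis-WT LasR LBD were grown overnight, diluted 1:500 in LB with ampicillin and grown to OD600 0.5. Cells were induced with 1 mM IPTG plus test compound at 10 μM final, then shaken 4 h at 25°C or 37°C. Whole-cell lysate and soluble fractions were compared by band intensity. Fraction soluble = soluble band / whole-cell lysate band.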

LasR LBD = molecular target: T3, LasR LBD (Pseudomonas aeruginosa, UniProt P25084); assay: Thermal shift assay, LasR LBD:BB0126; type: binding
T3 sequence (P25084 1-173 limits assumed): T2 sequence (P25084 1-173 limits assumed)
Outline: (§2)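 6xHis-LasR LBD (WT or T75V/Y93F/A127W) was expressed in E. coli BL21(DE3) with 1 mM IPTG and 100 μM ligand (4 h, 25°C), then purified by Ni-NTA and size exclusion. Ligand-bound protein at 5 μM in 20 mM Tris-HCl pH 8, 200 mM NaCl, 1 mM DTT, with DMSO or 10 μM ligand, stood 15 min at room temperature. SYPRO Orange was added just before the run. Heating from 25 to 99°C at 0.05°C/s; fluorescence on ROX setting.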

LasR LBD T75V/Y93F/A127W = molecular target: T4, LasR LBD T75V/Y93F/A127W (Pseudomonas aeruginosa, UniProt P25084, A127W/T75V/Y93F); assay: Thermal shift assay, LasR LBD T75V/Y93F/A127W:BB0126; type: binding; conditions: for effect of excess ligand on Tm: LasR LBD T75V/Y93F/A127W:BB0126 with 10 μM excess ligand
T4 sequence (P25084 1-173 T75V/Y93F/A127W limits assumed): T2 sequence (P25084 1-173 limits assumed) with T75V, Y93F, A127W
Outline: as §2

WT LasR [2] = molecular target: T1, WT LasR; assay: E. coli lasB-lux reporter assay, WT LasR; type: cell-based
LasR T75V = molecular target: T5, LasR T75V (Pseudomonas aeruginosa, UniProt P25084, T75V); assay: E. coli lasB-lux reporter assay, LasR T75V; type: cell-based
T5 sequence (P25084 1-239 T75V): T1 sequence (P25084 1-239) with T75V

LasR Y93F = molecular target: T6, LasR Y93F (Pseudomonas aeruginosa, UniProt P25084, Y93F); assay: E. coli lasB-lux reporter assay, LasR Y93F; type: cell-based
T6 sequence (P25084 1-239 Y93F): T1 sequence (P25084 1-239) with Y93F

LasR T75V/Y93F = molecular target: T7, LasR T75V/Y93F (Pseudomonas aeruginosa, UniProt P25084, T75V/Y93F); assay: E. coli lasB-lux reporter assay, LasR T75V/Y93F; type: cell-based
T7 sequence (P25084 1-239 T75V/Y93F): T1 sequence (P25084 1-239) with T75V, Y93F

LasR T75V/A127W = molecular target: T8, LasR T75V/A127W (Pseudomonas aeruginosa, UniProt P25084, A127W/T75V); assay: E. coli lasB-lux reporter assay, LasR T75V/A127W; type: cell-based
T8 sequence (P25084 1-239 T75V/A127W): T1 sequence (P25084 1-239) with T75V, A127W

LasR Y93F/A127W = molecular target: T9, LasR Y93F/A127W (Pseudomonas aeruginosa, UniProt P25084, A127W/Y93F); assay: E. coli lasB-lux reporter assay, LasR Y93F/A127W; type: cell-based
T9 sequence (P25084 1-239 Y93F/A127W): T1 sequence (P25084 1-239) with Y93F, A127W

LasR T75V/Y93F/A127W [3] = molecular target: T10, LasR T75V/Y93F/A127W (Pseudomonas aeruginosa, UniProt P25084, A127W/T75V/Y93F); assay: E. coli lasB-lux reporter assay, LasR T75V/Y93F/A127W; type: cell-based
T10 sequence (P25084 1-239 T75V/Y93F/A127W): T1 sequence (P25084 1-239) with T75V, Y93F, A127W

WT LasR [4] = molecular target: T1, WT LasR; assay: P. aeruginosa PA14 rhlA-mNG reporter assay, WT lasR; type: cell-based, Pseudomonas aeruginosa PA14; conditions: ΔlasI P. aeruginosa PA14, 10 μM
Outline: (§3)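 P. aeruginosa PA14 lasI strains carried WT or T75V/Y93F/A127W lasR at the native chromosomal locus and a chromosomal prhlA-mNG fusion. Overnight cultures were diluted 1:1000 in LB with test compound at 10 μM and grown at 37°C for 8 h. Cells were pelleted and resuspended in PBS. Fluorescence was read at ex 485/em 535 nm, with A600 measured in parallel. n=3, SEM; multiple t-tests.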

LasR T75V/Y93F/A127W [5] = molecular target: T10, LasR T75V/Y93F/A127W; assay: P. aeruginosa PA14 rhlA-mNG reporter assay, lasR T75V/Y93F/A127W; type: cell-based, Pseudomonas aeruginosa PA14; conditions: ΔlasI P. aeruginosa PA14, 10 μM
Outline: as §3

LasR T75V/Y93F/A127W [6] = molecular target: T10, LasR T75V/Y93F/A127W; assay: Pyocyanin assay, ΔlasI strain with LasR T75V/Y93F/A127W; type: cell-based, Pseudomonas aeruginosa PA14; conditions: 10 μM
Outline: as §1

luciferase = assay: Off-target inhibition of luciferase in the E. coli lasB-lux reporter strain; type: cell-based; conditions: high concentrations (>10 μM)
WT LasR [7] = assay: E. coli lasB-lux reporter assay, WT LasR; type: cell-based, Pseudomonas aeruginosa; conditions: LasR T75V, Y93F and A127W single mutations, each relative to WT LasR
LasR R61A = molecular target: T11, LasR R61A (Pseudomonas aeruginosa, UniProt P25084, R61A); assay: E. coli lasB-lux reporter assay, LasR R61A; type: cell-based
T11 sequence (P25084 1-239 R61A): T1 sequence (P25084 1-239) with R61A

Compound | pyocyanin production (WT LasR [1]) | soluble WT LasR LBD (WT LasR LBD; induction at 25°C) | effect of excess ligand on Tm (LasR LBD T75V/Y93F/A127W) | EC50 (WT LasR [2]) [nM] | EC50 (LasR T75V) [nM] | EC50 (LasR T75V/Y93F) [nM] | EC50 (LasR T75V/A127W) [nM] | EC50 (LasR T75V/Y93F/A127W [3]) [nM] | activation of prhlA-mNG (WT LasR [4]) | activation of prhlA-mNG (LasR T75V/Y93F/A127W [5]) | pyocyanin production (LasR T75V/Y93F/A127W [6]) | off-target inhibition of luciferase (luciferase) | also measured
CCCCCCCCCC(=O)CC(=O)N[C@H]1CCOC1=O [3OC12HSL, N-3-oxo-dodecanoyl-L-homoserine lactone, reference compound] | induced pyocyanin production | yielded soluble WT LasR LBD | had no effect |  |  |  |  |  |  |  |  |  | stabilization by exogenous ligand (LasR LBD; LasR LBD:BB0126 with 10 μM exogenous 3OC12HSL): highly effective at binding to and stabilizing the LasR LBD
O=C(CCCOc1cccc(Br)c1)N[C@H]1C[C@@H]2C[C@@H]2C1=O (relative stereo) [BB0020, 4-(3-bromophenoxy)-N-(rel-(1S,3S,5S)-2-oxobicyclo[3.1.0]hexan-3-yl)butanamide] | activated both LasR alleles equally | yielded soluble WT LasR LBD |  | 6 | 15 | 20 | 20 | 20 | activated prhlA-mNG | activated the reporter | activated both LasR alleles equally | caused off-target inhibition of luciferase | EC50 (LasR Y93F): 15 nM; EC50 (LasR Y93F/A127W): 100 nM
CS(=O)(=O)c1cccc(OCCCC(=O)N[C@H]2C[C@@H]3C[C@@H]3C2=O)c1 (relative stereo) [BB0126, 4-(3-(methylsulfonyl)phenoxy)-N-(rel-(1S,3S,5S)-2-oxobicyclo[3.1.0]hexan-3-yl)butanamide] |  | yielded soluble WT LasR LBD | further enhanced the Tm | > 3100 | 1500 | 600 | 50 | 50 | not in response to BB0126 | activated the reporter | responded to BB0126 | caused off-target inhibition of luciferase | fold lower EC50 with the mutations (WT LasR [7]): 2-to 6 fold; EC50 (LasR R61A): > 10000 nM; soluble WT LasR LBD (WT LasR LBD; induction at 37°C): significantly less soluble; melting temperature peak (LasR LBD; LasR LBD:BB0126 in the presence of excess BB0126 (10 μM)): 49.9 °C; thermal stability of the complex (LasR LBD; LasR LBD:BB0126 without additional ligand): unstable above room temperature; Tm (LasR LBD T75V/Y93F/A127W; LasR LBD T75V/Y93F/A127W:BB0126 without additional ligand): 46.8 °C
